The source made the active and inactive calls. No cut-off for these calls is given here.
What was measured:
[1] = molecular target: T1, DNA topoisomerase 1 (Homo sapiens) (UniProt P11387); test: Inhibition of human DNA topoisomerase 1 assessed as induction of enzyme-dependent DNA cleavage relative to 1 uM camptothecin
T1 sequence (whole entry): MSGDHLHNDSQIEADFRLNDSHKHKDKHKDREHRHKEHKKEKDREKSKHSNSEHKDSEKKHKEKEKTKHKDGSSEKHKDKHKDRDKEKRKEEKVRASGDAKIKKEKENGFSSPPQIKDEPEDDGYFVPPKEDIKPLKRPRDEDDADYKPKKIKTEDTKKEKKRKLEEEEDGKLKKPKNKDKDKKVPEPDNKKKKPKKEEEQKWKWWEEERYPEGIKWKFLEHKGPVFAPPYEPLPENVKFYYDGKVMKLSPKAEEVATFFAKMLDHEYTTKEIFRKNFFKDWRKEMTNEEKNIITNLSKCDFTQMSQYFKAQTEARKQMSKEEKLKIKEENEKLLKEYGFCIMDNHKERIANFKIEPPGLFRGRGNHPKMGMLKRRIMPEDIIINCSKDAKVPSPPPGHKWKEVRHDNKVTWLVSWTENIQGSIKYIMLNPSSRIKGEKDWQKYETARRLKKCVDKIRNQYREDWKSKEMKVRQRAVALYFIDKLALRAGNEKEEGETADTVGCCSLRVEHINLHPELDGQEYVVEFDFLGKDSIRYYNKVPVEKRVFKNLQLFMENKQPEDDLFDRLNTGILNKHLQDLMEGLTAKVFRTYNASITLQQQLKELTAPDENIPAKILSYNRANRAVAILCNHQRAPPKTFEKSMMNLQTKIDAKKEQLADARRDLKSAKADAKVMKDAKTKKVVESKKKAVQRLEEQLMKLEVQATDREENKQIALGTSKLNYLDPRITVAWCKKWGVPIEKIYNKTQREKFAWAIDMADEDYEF

UACC-62 = test: Cytotoxicity against human UACC62 cells; type: functional
Procedure, shortened: (§1)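 NCI ~60 human tumor cell line screen; after a single-dose pass at 10−5 M, selected compounds run at five concentrations from 10−8 to 10−4 M; GI50 reported per cell line.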

OVCAR-3 = test: Cytotoxicity against human OVCAR-3 cells; type: functional; procedure, shortened: as §1
MDA-MB-435 = test: Cytotoxicity against human MDA-MB-435 cells; type: functional; procedure, shortened: as §1
DU-145 = test: Cytotoxicity against human DU145 cells; type: functional; procedure, shortened: as §1
HCT-116 = test: Cytotoxicity against human HCT116 cells; type: functional; procedure, shortened: as §1
SF-539 = test: Cytotoxicity against human SF539 cells; type: functional; procedure, shortened: as §1
SN12C = test: Cytotoxicity against human SN12C cells; type: functional; procedure, shortened: as §1
HOP-62 = test: Cytotoxicity against human HOP62 cells; type: functional; procedure, shortened: as §1
[2] = Induction of cell growth in human NCI60 cell sat 10 uM; type: functional

Question: Which inhibition [1] does the source give for `NCCCCCCCCCNCc1c2c(nc3ccccc13)-c1cc3ccccc3c(=O)n1C2` here?
Answer: Its inhibition is 25%.

Question: For `NCCCCNCc1c2c(nc3ccccc13)-c1cc3ccccc3c(=O)n1C2`, which inhibition [1] is on record?
Answer: The inhibition was 75%.

Question: What does the source list for `COc1cc2c3c(n(CCCNCCO)c(=O)c2cc1OC)-c1cc2c(cc1C3=O)OCO2` [LMP-744]?
Answer: GI50 (UACC-62): 30 nM; inhibition [1]: Active; GI50 (OVCAR-3): 500 nM; GI50 (MDA-MB-435): 790 nM; GI50 (DU-145): < 10 nM; GI50 (HCT-116): 100 nM; GI50 (SF-539): 40 nM; GI50 (SN12C): < 10 nM; GI50 (HOP-62): 20 nM

Question: Which results are given for `NCCCNCc1c2c(nc3ccccc13)-c1cc3ccccc3c(=O)n1C2`?
Answer: GI50 (UACC-62): 4800 nM; inhibition [1]: 50%; GI50 (OVCAR-3): 1400 nM; GI50 (MDA-MB-435): 6800 nM; GI50 (DU-145): 1100 nM; GI50 (HCT-116): 1500 nM; GI50 (SF-539): 4900 nM; GI50 (SN12C): 2100 nM; GI50 (HOP-62): 9800 nM

Question: Which results are given for `O=c1c2ccccc2cc2n1Cc1cc3ccccc3nc1-2` [ROSETTACIN]?
Answer: GI50 (DU-145): > 100000 nM; GI50 (SN12C): > 100000 nM

Question: With `NCCCCCCNCc1c2c(nc3ccccc13)-c1cc3ccccc3c(=O)n1C2` as the compound, how does the GI50 (UACC-62) read?
Answer: Its GI50 is 2000 nM.

Question: And the inhibition [1]?
Answer: Its inhibition is 50%.

Question: What about the GI50 (OVCAR-3) of the same compound?
Answer: The GI50 was 1400 nM.

Question: What about the GI50 (MDA-MB-435) of the same compound?
Answer: The GI50 was 1500 nM.

Question: And the GI50 (DU-145)?
Answer: The GI50 was 330 nM.

Question: And the GI50 (HCT-116)?
Answer: Its GI50 is 630 nM.

Question: And the GI50 (SF-539)?
Answer: The GI50 was 740 nM.

Question: What about the GI50 (SN12C) of the same compound?
Answer: Its GI50 is 510 nM.

Question: And the GI50 (HOP-62)?
Answer: The GI50 was 1200 nM.

Question: What does the source list for `CC[C@@]1(O)C(=O)OCc2c1cc1n(c2=O)Cc2cc3ccccc3nc2-1` [CAMPTOTHECIN]?
Answer: GI50 (UACC-62): 10 nM; GI50 (MDA-MB-435): 40 nM; GI50 (DU-145): 10 nM; GI50 (HCT-116): 30 nM; GI50 (SF-539): 10 nM; GI50 (SN12C): 20 nM; GI50 (HOP-62): 10 nM

Question: What does the source list for `NCCCCCCCCNCc1c2c(nc3ccccc13)-c1cc3ccccc3c(=O)n1C2`?
Answer: GI50 (UACC-62): 1800 nM; inhibition [1]: 25%; GI50 (OVCAR-3): 2500 nM; GI50 (MDA-MB-435): 3100 nM; GI50 (DU-145): 1100 nM; GI50 (HCT-116): 1800 nM; GI50 (SF-539): 1900 nM; GI50 (SN12C): 1800 nM; GI50 (HOP-62): 2800 nM

Question: Which inhibition [1] does the source give for `Cl.NCCCCCCCCCCNCc1c2c(nc3ccccc13)-c1cc3ccccc3c(=O)n1C2` here?
Answer: Its inhibition is “inactive”.

Question: What about the Activity [2] of the same compound?
Answer: The Activity was 30%.

Question: With `NCCCCCCCCCCCCNCc1c2c(nc3ccccc13)-c1cc3ccccc3c(=O)n1C2` as the compound, how does the GI50 (UACC-62) read?
Answer: Its GI50 is 1900 nM.

Question: What about the inhibition [1] of the same compound?
Answer: Its inhibition is “inactive”.

Question: What about the GI50 (OVCAR-3) of the same compound?
Answer: The GI50 was 1900 nM.

Question: And the GI50 (MDA-MB-435)?
Answer: The GI50 was 1700 nM.

Question: What about the GI50 (DU-145) of the same compound?
Answer: Its GI50 is 2000 nM.

Question: And the GI50 (HCT-116)?
Answer: The GI50 was 2000 nM.

Question: And the GI50 (SF-539)?
Answer: Its GI50 is 1800 nM.

Question: What about the GI50 (SN12C) of the same compound?
Answer: Its GI50 is 2500 nM.

Question: And the GI50 (HOP-62)?
Answer: Its GI50 is 6500 nM.

Question: Which inhibition [1] does the source give for `NCCCCCCCCCCCNCc1c2c(nc3ccccc13)-c1cc3ccccc3c(=O)n1C2` here?
Answer: Its inhibition is “inactive”.

Question: For `NCCNCc1c2c(nc3ccccc13)-c1cc3ccccc3c(=O)n1C2`, which GI50 (UACC-62) is on record?
Answer: Its GI50 is 12600 nM.

Question: And the inhibition [1]?
Answer: The inhibition was 75%.

Question: What about the GI50 (OVCAR-3) of the same compound?
Answer: The GI50 was 1700 nM.

Question: And the GI50 (MDA-MB-435)?
Answer: Its GI50 is 11000 nM.

Question: And the GI50 (DU-145)?
Answer: The GI50 was 1400 nM.

Question: What about the GI50 (HCT-116) of the same compound?
Answer: The GI50 was 1500 nM.

Question: What about the GI50 (SF-539) of the same compound?
Answer: The GI50 was 8300 nM.

Question: What about the GI50 (SN12C) of the same compound?
Answer: Its GI50 is 1500 nM.

Question: What about the GI50 (HOP-62) of the same compound?
Answer: The GI50 was 1400 nM.

Question: With `COc1cc2c3c(n(C)c(=O)c2cc1OC)-c1cc2c(cc1C3=O)OCO2` as the compound, how does the GI50 (UACC-62) read?
Answer: The GI50 was 4200 nM.

Question: What about the GI50 (MDA-MB-435) of the same compound?
Answer: Its GI50 is 96000 nM.

Question: What about the GI50 (DU-145) of the same compound?
Answer: Its GI50 is 37000 nM.

Question: What about the GI50 (HCT-116) of the same compound?
Answer: The GI50 was 35000 nM.

Question: And the GI50 (SF-539)?
Answer: Its GI50 is 41000 nM.

Question: What about the GI50 (SN12C) of the same compound?
Answer: The GI50 was 68000 nM.

Question: And the GI50 (HOP-62)?
Answer: Its GI50 is 1300 nM.

Question: Which GI50 (UACC-62) does the source give for `NCCCCCNCc1c2c(nc3ccccc13)-c1cc3ccccc3c(=O)n1C2` here?
Answer: Its GI50 is 1900 nM.

Question: What about the inhibition [1] of the same compound?
Answer: Its inhibition is 25%.

Question: What about the GI50 (OVCAR-3) of the same compound?
Answer: The GI50 was 8100 nM.

Question: And the GI50 (MDA-MB-435)?
Answer: The GI50 was 12600 nM.

Question: What about the GI50 (DU-145) of the same compound?
Answer: The GI50 was 1100 nM.

Question: What about the GI50 (HCT-116) of the same compound?
Answer: The GI50 was 3200 nM.

Question: And the GI50 (SF-539)?
Answer: The GI50 was 7200 nM.

Question: And the GI50 (SN12C)?
Answer: Its GI50 is 3200 nM.

Question: And the GI50 (HOP-62)?
Answer: The GI50 was 2600 nM.

Question: With `NCCCCCCCNCc1c2c(nc3ccccc13)-c1cc3ccccc3c(=O)n1C2` as the compound, how does the inhibition [1] read?
Answer: Its inhibition is 50%.
